The source of these data is ChEMBL document CHEMBL3120072, “Alkynyl-coumarinyl ethers as MAO-B inhibitors” (Bioorg Med Chem, 2014).

Data set [1] can be described thus: Lipophilicity, log D of the compound at pH 7.4 by HPLC analysis. The note with it: buffer. The data set is classed as physicochemical. The method in brief:
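Retention-based HPLC on a C18 column at 40 °C and 0.8 mL/min. Linear gradient with 10 mM ammonium acetate. UV read at 254 nm. Atenolol, metoprolol, diltiazem, labetalol and triphenylene used as references. Compounds injected from DMSO solutions (0.5 mg/mL) in duplicate.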

Data set [2] has as its target T1, Amine oxidase [flavin-containing] A (Homo sapiens, UniProt P21397).
T1 sequence (P21397 whole entry): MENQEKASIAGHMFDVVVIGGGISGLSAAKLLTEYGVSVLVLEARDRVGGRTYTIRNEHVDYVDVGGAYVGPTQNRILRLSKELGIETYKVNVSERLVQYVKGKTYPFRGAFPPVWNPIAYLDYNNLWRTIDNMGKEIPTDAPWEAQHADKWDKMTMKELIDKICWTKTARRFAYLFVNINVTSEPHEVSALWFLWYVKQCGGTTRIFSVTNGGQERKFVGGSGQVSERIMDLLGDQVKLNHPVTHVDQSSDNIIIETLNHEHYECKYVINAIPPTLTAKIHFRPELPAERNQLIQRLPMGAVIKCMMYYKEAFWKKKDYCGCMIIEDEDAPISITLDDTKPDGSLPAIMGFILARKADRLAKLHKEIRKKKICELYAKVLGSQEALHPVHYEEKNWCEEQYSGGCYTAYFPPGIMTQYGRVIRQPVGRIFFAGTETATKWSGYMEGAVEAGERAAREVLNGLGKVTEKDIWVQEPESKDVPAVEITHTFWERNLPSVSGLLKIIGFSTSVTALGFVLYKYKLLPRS
The data set can be described thus: Inhibition of human recombinant MAO-A expressed in baculovirus infected insect cells assessed as hydrogen peroxide production using p-tyramine as substrate incubated for 30 mins prior to substrate addition measured for 45 mins by Amplex Red monoamine oxidase assay. The essentials:
(§1)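 Human recombinant enzyme in 50 mM sodium phosphate pH 7.4. Test compound in DMSO preincubated with enzyme for 30 min at room temperature. Reaction started with p-tyramine (final 150 µM) plus Amplex Red/HRP and kept in the dark. Resorufin fluorescence (ex 544, em 590 nm) read over 45 min. IC50 values from three experiments.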

In data set [3] the target is T2, Amine oxidase [flavin-containing] B (Homo sapiens, UniProt P27338).
T2 sequence (P27338 whole entry): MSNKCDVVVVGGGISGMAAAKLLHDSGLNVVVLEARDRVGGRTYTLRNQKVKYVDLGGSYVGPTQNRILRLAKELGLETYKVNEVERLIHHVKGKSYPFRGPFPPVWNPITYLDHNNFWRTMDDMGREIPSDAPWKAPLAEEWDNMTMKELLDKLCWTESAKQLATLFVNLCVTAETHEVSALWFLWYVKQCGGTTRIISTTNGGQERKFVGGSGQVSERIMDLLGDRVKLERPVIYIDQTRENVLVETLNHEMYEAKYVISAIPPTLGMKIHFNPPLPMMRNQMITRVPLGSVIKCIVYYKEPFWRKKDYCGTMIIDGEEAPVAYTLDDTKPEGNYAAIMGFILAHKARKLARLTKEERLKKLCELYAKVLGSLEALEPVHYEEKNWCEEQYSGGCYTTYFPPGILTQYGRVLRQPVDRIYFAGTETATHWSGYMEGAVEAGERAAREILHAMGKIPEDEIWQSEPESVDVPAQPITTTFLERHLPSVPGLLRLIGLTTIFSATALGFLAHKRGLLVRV
The data set can be described thus: Inhibition of human recombinant MAO-B expressed in baculovirus infected insect cells assessed as hydrogen peroxide production using p-tyramine as substrate incubated for 30 mins prior to substrate addition measured for 45 mins by Amplex Red monoamine oxidase assay. The essentials: as §1

The species entered for another data set is Homo sapiens. The data set can be described thus: Selectivity ratio of IC50 for human recombinant MAO-A to IC50 for human recombinant MAO-B. The essentials: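 Ratio calculated as IC50 (MAO-A) divided by IC50 (MAO-B), from Amplex Red assays with p-tyramine on human recombinant enzymes.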
For data set [4], the target named is T2, Amine oxidase [flavin-containing] B. The data set can be described thus: Reversible inhibition of human MAO-B using p-tyramine as substrate at IC80 incubated for 1 hr prior to increasing substrate concentration measured for 5 hrs by fluorescence analysis. The essentials: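 Human MAO-B preincubated 1 h with inhibitor at about its IC80. Reaction started with p-tyramine (10 µM). After 22 min, substrate raised to a final 1 mM. Recovery of activity followed by fluorescence over 5 h.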

On to `C#CCCCOc1ccc2cc(C(=O)c3ccc(OC)cc3)c(=O)oc2c1`, for which the pH-dependent lipophilicity (logD) in data set [1] was 3.1. Besides, the half-maximal inhibitory concentration (IC50) in data set [2] was above 10 µM; in data set [3] it was 0.535 µM. In the data set filed under Homo sapiens, the Ratio IC50 is above 19.
As for `C#CCCCCOc1ccc2cc(NC(C)=O)c(=O)oc2c1`, the results for the IC50 in data set [2] and in data set [3] were 0.0668 µM and 0.0417 µM, respectively. Moreover, the Ratio IC50 in the data set filed under Homo sapiens was determined as 2.
On to `C#CCNCCOc1ccc2cc(C(=O)OC)c(=O)oc2c1`, for which the pH-dependent lipophilicity (logD) in data set [1] was found to be 0.5. In addition, the IC50 was 2.68 µM in data set [2] and 0.377 µM in data set [3]. For the same compound, the Ratio IC50 in the data set filed under Homo sapiens is 7.
For `C#CCCCCOc1ccc2c(c1)NC(=O)CC2` the same measures were 1.6, above 10 µM, 0.0526 µM and above 190.
Turning to `COC(=O)c1cc2cc(OCCc3ccc(Cl)cc3)ccc2oc1=O`, the values for the half-inhibitory concentration (IC50) in data set [2] and in data set [3] were above 10 µM and 0.12 µM, respectively. For the same compound, the Ratio IC50 in the data set listed under Homo sapiens was above 83.
Regarding `C#CCCCCOc1ccc2cc(C(=O)c3ccc(OC)cc3)c(=O)oc2c1`, in data set [1], the log distribution coefficient (logD) stood at 3.5. Further, the half-inhibitory concentration (IC50) in data set [2] is above 10 µM; in data set [3], 0.0671 µM. Also, the Ratio IC50 in the data set listed under Homo sapiens was above 150.
In data set [1], `C#CCCCCOc1ccc2cc(-c3ccc(OC)cc3)c(=O)oc2c1` registered a pH-dependent lipophilicity (logD) of 4.3. In addition, the half-inhibitory concentration (IC50) in data set [2] is above 10 µM; in data set [3], 0.00296 µM. Moreover, the Ratio IC50 in the data set filed under Homo sapiens was above 3400. Moreover, the “inhibition (INH)” value in data set [4] was “Active”.
With `C#CCOc1ccc2cc(C(=O)OC)c(=O)oc2c1`, the 50% inhibitory concentration (IC50) amounted to 1.57 µM in data set [2] and 1.79 µM in data set [3]. The Ratio IC50 in the data set listed under Homo sapiens was determined as 1.
In turn, `C#CCCCCOc1ccc2cc(C(=O)OC)c(=O)oc2c1` displayed a logD in data set [1] of 2.5. Also, the figures for the half-maximal inhibitory concentration (IC50) in data set [2] and in data set [3] were 0.00964 µM and 0.00141 µM, respectively. Further, the Ratio IC50 in the data set filed under Homo sapiens came to 7. In addition, the “inhibition (INH)” value in data set [4] is on record as “Active”.
On to `C#CCNCCOc1ccc2ccc(=O)oc2c1`, for which the values for the 50% inhibitory concentration (IC50) in data set [2] and in data set [3] were 10 µM and 0.852 µM, respectively. Also, in the data set listed under Homo sapiens, the Ratio IC50 was 12.
In the case of `C#CCCCOc1cccc2cc(C(=O)OC)c(=O)oc12`, the 50% inhibitory concentration (IC50) in data set [2] and in data set [3] was above 10 µM each time.
As to `CC(=O)Nc1cc2ccc(OCc3cccc(Cl)c3)cc2oc1=O`, the results for the IC50 in data set [2] and in data set [3] were 0.0627 µM and 0.0135 µM, respectively. In addition, in the data set listed under Homo sapiens, the Ratio IC50 amounted to 5.
With `C[C@H](NCc1ccc(OCc2cccc(F)c2)cc1)C(N)=O` [SAFINAMIDE], in data set [4], the “inhibition (INH)” value was “Active”.
For the compound `COC(=O)c1cc2ccc(OCc3cccc(F)c3)cc2oc1=O`, the logD in data set [1] was 3.2. Also, the values for the IC50 in data set [2] and in data set [3] were 0.0772 µM and 0.000588 µM, respectively. Besides, the Ratio IC50 in the data set listed under Homo sapiens worked out at 130.
With `C#CCCCOc1ccc2cc(C(=O)OC)c(=O)oc2c1`, the half-maximal inhibitory concentration (IC50) in data set [2] turned out to be 0.953 µM; in data set [3] it was 0.0824 µM. In addition, in the data set listed under Homo sapiens, the Ratio IC50 was found to be 12.
In the case of `CCCCCCOc1ccc2cc(C(=O)OC)c(=O)oc2c1`, in data set [1], the pH-dependent lipophilicity (logD) turned out to be 4.2. Besides, the IC50 came to 0.0661 µM in data set [2] and 0.000875 µM in data set [3]. In addition, in the data set filed under Homo sapiens, the Ratio IC50 came to 75.
As for `C#CCCCCOc1ccc2oc(=O)c(C(=O)c3ccc(OC)cc3)cc2c1`, the half-inhibitory concentration (IC50) in data set [2] and in data set [3] was above 10 µM throughout.
In the case of `C#CCCCOc1ccc2cc(NC(C)=O)c(=O)oc2c1`, the IC50 in data set [2] came out at 0.93 µM; in data set [3], 0.0436 µM. The Ratio IC50 in the data set listed under Homo sapiens worked out at 21.
For `C#CCCCCOc1ccc2ccc(=O)oc2c1` the same measures were 0.367 µM, 0.00262 µM and 140.
For `COC(=O)c1cc2ccc(OC/C=C(\C)CCC=C(C)C)cc2oc1=O` the same measures were 10 µM, 0.0789 µM and 130.
The corresponding values for `COC(=O)c1cc2cc(OC/C=C(\C)CCC=C(C)C)ccc2oc1=O` are above 10 µM, 0.325 µM and above 31.
`C#CCCCOc1ccc2c(C)cc(=O)oc2c1`: the half-maximal inhibitory concentration (IC50) in data set [2] is 0.553 µM; in data set [3], 0.0182 µM. Moreover, the Ratio IC50 in the data set listed under Homo sapiens was 30.
As for `C#CCCCOc1ccc2oc(=O)c(C(=O)OC)cc2c1`, the IC50 is above 10 µM in data set [2] and 1.44 µM in data set [3]. In the data set listed under Homo sapiens, the Ratio IC50 was above 7.
`COC(=O)c1cc2cc(OCc3cccc(Cl)c3)ccc2oc1=O`: the IC50 is above 10 µM in data set [2] and 0.0315 µM in data set [3]. The Ratio IC50 in the data set filed under Homo sapiens is above 320.
The corresponding values for `C#CCCOc1ccc2cc(C(=O)OC)c(=O)oc2c1` are 0.818 µM, 0.258 µM and 3.
`COC(=O)c1cc2ccc(OCCc3ccc(Cl)cc3)cc2oc1=O` came in with a logD in data set [1] of 3.9. The concentration for half-maximal inhibition (IC50) in data set [2] worked out at 0.0748 µM; in data set [3] it was 0.00141 µM. Also, the Ratio IC50 in the data set filed under Homo sapiens worked out at 53.
Regarding `C#CCCCOc1ccc2ccc(=O)oc2c1`, the concentration for half-maximal inhibition (IC50) in data set [2] was 3.52 µM; in data set [3], 0.0918 µM. Besides, the Ratio IC50 in the data set filed under Homo sapiens came out at 38.
For the compound `C#CCCCOc1ccc2cc(C(=O)O)c(=O)oc2c1`, the IC50 in data set [2] and in data set [3] was above 10 µM in each case.
As to `C#CCCCCOc1ccc2oc(=O)c(C(=O)OC)cc2c1`, the IC50 was above 10 µM in data set [2] and 0.123 µM in data set [3]. Moreover, the Ratio IC50 in the data set filed under Homo sapiens was above 81.
For `C#CCCCOc1ccc2cc(C(=O)Nc3ccc(F)cc3)c(=O)oc2c1`, the IC50 in data set [2] and in data set [3] was above 10 µM throughout.
With `C#CCCCCOc1ccc2oc(=O)c(NC(C)=O)cc2c1`, the logD in data set [1] was determined as 2.4. In addition, the IC50 in data set [2] is above 10 µM; in data set [3], 0.0247 µM. Further, in the data set filed under Homo sapiens, the Ratio IC50 is above 400.
`C#CCCCCOc1ccc2c(C)cc(=O)oc2c1`: the IC50 in data set [2] was 0.0599 µM; in data set [3], 0.00077 µM. For the same compound, the Ratio IC50 in the data set listed under Homo sapiens is 78.
For the compound `C#CCCCOc1ccc2cc(C(=O)N3CCN(C(=O)OC(C)(C)C)CC3)c(=O)oc2c1`, the 50% inhibitory concentration (IC50) is above 10 µM in data set [2] and 10 µM in data set [3].

As a reminder, the logD is lipophilicity at a set pH, counting ionised and neutral species. For orientation: IC50 means the concentration needed to halve the response being measured.
